Results published in ChEMBL document CHEMBL4257549, “Design, synthesis and biological evaluation of benzimidazole-rhodanine conjugates as potent topoisomerase II inhibitors” (Medchemcomm, 2018).
Calls of active or inactive are those of the source. The calls are words filed in the database; no cut-off is given here.

Legend:
[1] = test system: PC-3; assay: Cytotoxicity against human PC3 cells after 48 hrs by MTT assay; format: functional, cell-based; details: PC-3, 48 h
How it was run: (§1)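 Cells seeded at 5000 per well, left overnight, then exposed to compound at 0–50 μM for 48 h. MTT (20 μL of 2.5 mg mL−1) added for a further 4 h at 37 °C, formazan dissolved in DMSO, absorbance read at 570 nm. Quadruplicate wells, N > 2 determinations, mean IC50 taken as the concentration reducing cell number to 50%.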

[2] = target: T1, DNA topoisomerase 1 (Homo sapiens) (UniProt P11387); assay: Inhibition of topoisomerase 1 (unknown origin)-mediated pBR322 DNA relaxation at 50 uM after 30 mins by agarose gel electrophoresis
T1 sequence (whole entry): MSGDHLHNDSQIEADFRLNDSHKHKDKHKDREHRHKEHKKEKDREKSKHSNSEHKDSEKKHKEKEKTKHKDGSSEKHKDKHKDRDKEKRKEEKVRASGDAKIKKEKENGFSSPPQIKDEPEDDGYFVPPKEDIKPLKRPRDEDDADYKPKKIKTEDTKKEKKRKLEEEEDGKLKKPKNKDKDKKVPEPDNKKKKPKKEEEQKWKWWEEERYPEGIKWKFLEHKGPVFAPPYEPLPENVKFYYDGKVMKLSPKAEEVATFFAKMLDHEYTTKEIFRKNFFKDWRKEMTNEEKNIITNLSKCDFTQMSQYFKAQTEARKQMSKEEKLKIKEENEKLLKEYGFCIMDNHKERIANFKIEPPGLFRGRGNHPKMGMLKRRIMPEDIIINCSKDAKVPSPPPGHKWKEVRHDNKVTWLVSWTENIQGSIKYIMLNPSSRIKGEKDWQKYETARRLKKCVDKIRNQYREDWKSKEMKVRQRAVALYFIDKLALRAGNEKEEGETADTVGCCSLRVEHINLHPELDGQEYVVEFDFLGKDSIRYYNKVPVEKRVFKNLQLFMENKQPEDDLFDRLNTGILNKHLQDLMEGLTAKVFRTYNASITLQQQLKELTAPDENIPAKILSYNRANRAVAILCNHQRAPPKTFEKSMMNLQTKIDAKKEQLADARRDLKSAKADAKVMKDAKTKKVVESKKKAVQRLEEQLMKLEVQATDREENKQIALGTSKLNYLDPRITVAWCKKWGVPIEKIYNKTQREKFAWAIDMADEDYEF
How it was run: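 Topo I relaxation of pBR322 with compound at 30 min, 37 °C, camptothecin positive control. Stopped with SDS/bromophenol blue/glycerol dye, run on 1% agarose in TAE for 1.5 h, Ged Red stained, UV visualized.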

[3] = test system: A549; assay: Cytotoxicity against human A549 cells after 48 hrs by MTT assay; format: functional, cell-based; details: A549, 48 h; how it was run: as §1
[4] = test system: HeLa; assay: Cytotoxicity against human HeLa cells after 48 hrs by MTT assay; format: functional, cell-based; how it was run: as §1
[5] = test system: MDA-MB-231; assay: Cytotoxicity against human MDA-MB-231 cells after 48 hrs by MTT assay; format: functional, cell-based; details: MDA-MB-231, 48 h; how it was run: as §1
[6] = organism: Homo sapiens; assay: Inhibition of human topoisomerase 2-mediated pBR322 DNA relaxation at 10 uM after 30 mins by agarose gel electrophoresis
[7] = organism: Homo sapiens; assay: Inhibition of human topoisomerase 2-mediated pBR322 DNA relaxation at 20 uM after 30 mins by agarose gel electrophoresis
[8] = test system: HL-60; assay: Cytotoxicity against human HL60 cells after 48 hrs by MTT assay; format: functional, cell-based; details: HL-60, 48 h; how it was run: as §1
[9] = test system: Raji; assay: Cytotoxicity against human Raji cells after 48 hrs by MTT assay; format: functional, cell-based; how it was run: as §1
[10] = organism: Homo sapiens; assay: Inhibition of human topoisomerase 2-mediated pBR322 DNA relaxation at 50 uM after 30 mins by agarose gel electrophoresis
How it was run: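 Relaxation of 200 ng supercoiled pBR322 by 1 U Topo II (TopoGEN) in 20 μL buffer: 50 mM Tris-HCl pH 8.0, 150 mM NaCl, 10 mM MgCl2, 2 mM ATP, 0.5 mM DTT, 30 μg/mL BSA. Incubated 30 min at 37 °C, stopped with sarcosyl/glycerol dye. Products run on 1% agarose in TAE (1.5 h, 75 V), Ged Red stained, UV imaged; etoposide positive control.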

| SMILES | IC50 [1] | inhibition [2] | IC50 [3] | IC50 [4] | IC50 [5] | inhibition [6] | inhibition [7] | IC50 [8] | IC50 [9] | inhibition [10] |
| --- | --- | --- | --- | --- | --- | --- | --- | --- | --- | --- |
| O=C(O)CN1C(=O)/C(=C/c2nc3cc(Cl)ccc3n2Cc2ccccc2F)SC1=S | 3.48 µM | inactive | 5.64 µM | 9.52 µM | 1.67 µM | Active | Active | 0.87 µM | 2.78 µM | Active |
| Cc1ccc(Cn2c(/C=C3\SC(=S)N(CC(=O)O)C3=O)nc3cc(F)ccc32)cc1 | 10.2 µM | inactive | 13.8 µM | 2.38 µM | 6.55 µM | Active | Active | 1.17 µM | 3.28 µM | Active |
| O=C(O)CN1C(=O)/C(=C/c2nc3ccc(Cl)cc3n2Cc2ccccc2F)SC1=S | 17.3 µM | inactive | 26.9 µM | 7.62 µM | 9.57 µM | Active | Active | 5.23 µM | 8.87 µM | Active |
| COc1ccc2nc(/C=C3\SC(=S)N(CC(=O)O)C3=O)n(Cc3ccccc3F)c2c1 | > 50 µM | inactive | 36.2 µM | 28.1 µM | 22.4 µM | Active | Active | 6.44 µM | 12.3 µM | Active |
| Cc1ccc(Cn2c(/C=C3\SC(=S)N(CC(=O)O)C3=O)nc3cc(Cl)ccc32)cc1 | 26.7 µM | inactive | 38.6 µM | 21.4 µM | 13.7 µM | Active | Active | 2.72 µM | 20.9 µM | Active |
| COc1ccc2c(c1)nc(/C=C1\SC(=S)N(CC(=O)O)C1=O)n2Cc1ccc(C)cc1 | 3.64 µM | inactive | 5.68 µM | 1.82 µM | 1.22 µM | Active | Active | 0.77 µM | 1.79 µM | Active |
| O=C(O)CN1C(=O)/C(=C/c2nc3ccc(F)cc3n2Cc2ccccc2F)SC1=S | > 50 µM | inactive | > 50 µM | > 50 µM | > 50 µM | Active | Active | 5.23 µM | 22.4 µM | Active |
| O=C(O)CN1C(=O)/C(=C/c2nc3ccccc3n2Cc2ccc(F)c(F)c2)SC1=S | 5.97 µM | inactive | 13.4 µM | 16 µM | 3.76 µM | Active | Active | 2.74 µM | 7.25 µM | Active |
| Cc1ccc(Cn2c(/C=C3\SC(=S)N(CC(=O)O)C3=O)nc3ccc(F)cc32)cc1 | 5.82 µM | inactive | 9.64 µM | 3.92 µM | 3.86 µM | Active | Active | 1.69 µM | 2.44 µM | Active |
